# Results reported in ChEMBL document CHEMBL4312003, “Optimization of biaryloxazolidinone as promising antibacterial agents against antibiotic-susceptible and antibiotic-resistant gram-positive bacteria” (Eur J Med Chem, 2020).
# Assays:
# [1] = Solubility of compound in water by UV spectrophotometric analysis; format: physicochemical
# Enterococcus faecalis [2] = test: Potency index, ratio of rade-zolid MIC to compound MIC for antibacterial activity against linezolid-resistant Enterococcus faecalis by CLSI protocol based broth liquid microdilution method; format: functional
# Enterococcus faecium [3] = test: Antibacterial activity against clinical isolates of vancomycin-resistant Enterococcus faecium assessed as complete reduction in bacterial cell growth by CLSI protocol based broth liquid microdilution method; format: functional
# Procedure, shortened: (§1)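 Broth liquid microdilution per CLSI guidelines; isolates identified on an automated MicroScan system before testing. MIC taken as lowest concentration giving total inhibition of bacterial growth, reported in μg/mL. S. aureus ATCC29213 run as the control strain.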
# [4] = Stability in simulated gastric acid assessed as compound remaining at pH 1.2 incubated for 2 hrs; format: ADME; conditions: read-out: Stability
# Staphylococcus aureus [5] = test: Potency index, ratio of rade-zolid MIC to compound MIC for antibacterial activity against methicillin-sensitive Staphylococcus aureus by CLSI protocol based broth liquid microdilution method; format: functional
# [6] = Stability in human liver microsomes assessed as compound remaining at 1.5 uM preincubated for 5 mins with NADPH and measured after 45 mins by LC/MS analysis; format: ADME, Microsome
# Procedure, shortened: (§2)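 Compound solution at 1.5 µM with 0.75 mg/mL microsomes (before NADPH addition) was preincubated 5 min at 37 °C. Reactions were started with NADPH (6 mM stock). Samples were quenched with acetonitrile containing internal standard at 0, 5, 15, 30 and 45 min, then centrifuged, and the supernatant was diluted with water for LC/MS. Runs were in duplicate. T1/2 = ln2/k from the log-linear slope, and CLint was derived from T1/2.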
# Enterococcus faecalis [7] = test: Antibacterial activity against clinical isolates of linezolid-resistant Enterococcus faecalis assessed as complete reduction in bacterial cell growth by CLSI protocol based broth liquid microdilution method; format: functional; procedure, shortened: as §1
# HepG2 = test: Cytotoxicity against human HepG2 cells assessed as reduction in cell viability incubated for 48 hrs by MTT assay; format: cell-based; conditions: HepG2, 48 h
# Procedure, shortened: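 HepG2 cells were grown in RPMI1640 with 10% FBS and plated at about 4×10^4 cells/well in MEM. After 24 h at 37 °C in 5% CO2, compounds were added at the indicated final concentrations for 48 h. MTT was added (0.5 mg/mL final) for 4 h at 37 °C and the formazan dissolved in DMSO. Absorbance was read at 492 nm (630 nm reference). Each compound was tested three times; IC50 given as mean ± SD.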
# [8] = Stability in human liver microsomes assessed as intrinsic clearance at 1.5 uM preincubated for 5 mins with NADPH and measured after 45 mins by LC/MS analysis; format: ADME, Microsome; conditions: read-out: CLH; procedure, shortened: as §2
# Enterococcus faecium [9] = test: Antibacterial activity against vancomycin-resistant Enterococcus faecium assessed as complete reduction in bacterial cell growth by CLSI protocol based broth liquid microdilution method; format: functional; procedure, shortened: as §1
# Staphylococcus aureus [10] = test: Antibacterial activity against clinical isolates of methicillin-sensitive Staphylococcus aureus assessed as reduction in bacterial cell growth by CLSI protocol based broth microdilution method; format: functional; procedure, shortened: as §1
# Enterococcus faecium [11] = test: Potency index, ratio of rade-zolid MIC to compound MIC for antibacterial activity against vancomycin-resistant Enterococcus faecium by CLSI protocol based broth liquid microdilution method; format: functional
# MAO-A = target: T1, MAO-A (Homo sapiens, UniProt P21397); test: Inhibition of recombinant human MAO-A (active motif 31502) at 30 uM using luciferin as substrate incubated for 15 mins followed by substrate addition and measured after 60 mins by luminescence based method relative to control; conditions: probe luciferin
# T1 sequence (P21397 whole entry): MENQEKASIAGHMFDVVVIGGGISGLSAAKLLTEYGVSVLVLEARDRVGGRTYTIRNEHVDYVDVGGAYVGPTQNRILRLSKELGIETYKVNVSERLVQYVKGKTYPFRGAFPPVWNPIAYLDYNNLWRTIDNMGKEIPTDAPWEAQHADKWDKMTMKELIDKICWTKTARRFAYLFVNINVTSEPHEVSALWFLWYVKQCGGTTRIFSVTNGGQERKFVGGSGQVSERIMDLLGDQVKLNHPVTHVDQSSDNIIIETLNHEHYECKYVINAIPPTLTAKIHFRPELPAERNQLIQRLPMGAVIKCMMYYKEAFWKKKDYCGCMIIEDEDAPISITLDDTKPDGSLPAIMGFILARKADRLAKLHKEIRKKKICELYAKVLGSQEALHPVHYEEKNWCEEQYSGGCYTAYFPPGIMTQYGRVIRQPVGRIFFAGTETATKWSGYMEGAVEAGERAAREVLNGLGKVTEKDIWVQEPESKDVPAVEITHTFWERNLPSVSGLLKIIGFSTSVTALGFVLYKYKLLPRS
# Procedure, shortened: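 Recombinant human MAO-A was measured with the MAO-Glo kit, modified. Compounds were in DMSO (1% DMSO final) and preincubated with enzyme 15 min at room temperature. Luciferin-derivative substrate was then added and the reaction run 60 min at room temperature. Luciferase detection reagent was added for 20 min and luminescence read. Buffer without enzyme served as the 100% inhibition control; DMSO alone as the no-inhibition control. Percent inhibition = (Max − signal)/(Max − Min)×100.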
# Staphylococcus aureus [12] = test: Antibacterial activity against Staphylococcus aureus ATCC 29213 assessed as complete reduction in bacterial cell growth by CLSI protocol based broth liquid microdilution method; format: functional; procedure, shortened: as §1
# [13] = Stability in simulated gastric acid assessed as compound remaining at pH 1.2 incubated for 0.5 hrs; format: ADME; conditions: read-out: Stability
# [14] = Stability in simulated gastric acid assessed as compound remaining at pH 1.2 incubated for 1.5 hrs; format: ADME; conditions: read-out: Stability
# Staphylococcus aureus [15] = test: Potency index, ratio of rade-zolid MIC to compound MIC for antibacterial activity against Staphylococcus aureus ATCC 29213 by CLSI protocol based broth liquid microdilution method; format: functional
# Enterococcus faecalis [16] = test: Antibacterial activity against linezolid-resistant Enterococcus faecalis assessed as complete reduction in bacterial cell growth by CLSI protocol based broth liquid microdilution method; format: functional; procedure, shortened: as §1
# [17] = Stability in simulated gastric acid assessed as compound remaining at pH 1.2 incubated for 1 hr; format: ADME; conditions: read-out: Stability
# Staphylococcus aureus [18] = test: Antibacterial activity against methicillin-resistant Staphylococcus aureus assessed as complete reduction in bacterial cell growth by CLSI protocol based broth liquid microdilution method; format: functional; procedure, shortened: as §1
# Staphylococcus aureus [19] = test: Antibacterial activity against methicillin-sensitive Staphylococcus aureus assessed as complete reduction in bacterial cell growth by CLSI protocol based broth liquid microdilution method; format: functional; procedure, shortened: as §1
# [20] = Stability in human liver microsomes assessed as half life at 1.5 uM preincubated for 5 mins with NADPH and measured after 45 mins by LC/MS analysis; format: ADME, Microsome; procedure, shortened: as §2
# Staphylococcus aureus [21] = test: Potency index, ratio of MIC of linezolid to MIC of compound for antibacterial activity against clinical isolates of methicillin-sensitive Staphylococcus aureus by CLSI protocol based broth liquid microdilution method; format: functional
SMILES,solubility [1] [µg/mL],Ratio (Enterococcus faecalis [2]),MIC (Enterococcus faecium [3]) [µg/mL],remaining at 2 h [4] [%],Ratio (Staphylococcus aureus [5]),MIC (Enterococcus faecalis [7]) [µg/mL],IC50 (HepG2) [µM],CLint scaled at 1.5 µM [8] [mL/min/kg],MIC (Enterococcus faecium [9]) [µg/mL],MIC (Staphylococcus aureus [10]) [µg/mL],Ratio (Enterococcus faecium [11]),"inhibition at 1 h, 30 µM (MAO-A) [%]",MIC (Staphylococcus aureus [12]) [µg/mL],remaining at 0.5 h [13] [%],remaining at 1.5 h [14] [%],Ratio (Staphylococcus aureus [15]),MIC (Enterococcus faecalis [16]) [µg/mL],remaining at 1 h [17] [%],MIC (Staphylococcus aureus [18]) [µg/mL],MIC (Staphylococcus aureus [19]) [µg/mL],further results
CC(=O)NC[C@H]1CN(c2ccc(-c3ccc(/C=N/N4CCS(=O)(=O)CC4)nc3)c(F)c2)C(=O)O1,68,2 - 4,0.5,98.7,2 - 4,0.25 to 0.5,> 25,4.25,0.125,0.25 to 0.5,2 - 4,72,0.125,99.7,99.2,2 - 4,0.25,99.4,0.125,0.125,"remaining at 0.75 h, 1.5 µM ([6]; liver microsomes, read-out: Stability): 93%; half-life at 1.5 µM ([20]; liver microsomes): 6.82 h"
CC(=O)NC[C@H]1CN(c2ccc(-c3ccc(/C=N/N4CCOCC4)nc3)c(F)c2)C(=O)O1,,2 - 4,1,,2 - 4,0.25 to 0.5,,,0.25,0.25 to 0.5,2 - 4,,0.125,,,2 - 4,0.25,,0.125,0.25,
CC(=O)NC[C@H]1CN(c2ccc(-c3ccc(/C=N/N4CCSCC4)c(O)c3)c(F)c2)C(=O)O1,,,0.125 to 0.25,75.9,,0.125 to 0.25,> 25,,0.125,0.125 to 0.25,,62,0.125,96,82.9,,0.125,94.6,0.125,0.125,Ratio (Staphylococcus aureus [21]): 4 - 32
CC(=O)NC[C@H]1CN(c2ccc(-c3ccc(/C=N/N4CCSCC4)nc3)c(F)c2)C(=O)O1,57,2 - 4,1,98,2 - 4,0.5,> 25,90.3,0.25,0.25 to 0.5,2 - 4,75,0.125,99.4,98.6,2 - 4,0.25,99,0.125,0.25,"Stability ([6]; microsomes, 0.75 h, 1.5 µM): 0.62%; t1/2 ([20]; microsomes, 0.75 h, 1.5 µM): 0.3207 h"
